# Data reported in PubChem BioAssay AID492951 (Molecular Libraries Program, Specialized Chemistry Center, …, 2010).
# The source made the active and inactive calls.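 How the source made its calls: active means inhibition above 10%; inactive means the rest.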
# Molecular target: Hexokinase-4 (Homo sapiens) (UniProt P35557)
# Assay: human glucokinase inhibition, counter-screen for TbHK1 inhibitor project, biochemical, recombinant hGlck (AID 492951)
# Conditions: G6PDH-coupled NADH absorbance 340 nm, at 10 µM; hits give high values
# Outline: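 Test system: recombinant human glucokinase, G6PDH-coupled; Medium: pH 7.9 TEA buffer, MgCl2, NAD+; Also added: 20 mM glucose as reaction starter, plus 1 mM ATP; Compound dosing: single final test compound dose of 10 µM; Schedule: 10 min preincubation at room temperature; Measured by: NADH formation by absorbance at 340 nm; Repeats: triplicate.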
# Sequence of Hexokinase-4 (Homo sapiens) (P35557 whole entry, looked up): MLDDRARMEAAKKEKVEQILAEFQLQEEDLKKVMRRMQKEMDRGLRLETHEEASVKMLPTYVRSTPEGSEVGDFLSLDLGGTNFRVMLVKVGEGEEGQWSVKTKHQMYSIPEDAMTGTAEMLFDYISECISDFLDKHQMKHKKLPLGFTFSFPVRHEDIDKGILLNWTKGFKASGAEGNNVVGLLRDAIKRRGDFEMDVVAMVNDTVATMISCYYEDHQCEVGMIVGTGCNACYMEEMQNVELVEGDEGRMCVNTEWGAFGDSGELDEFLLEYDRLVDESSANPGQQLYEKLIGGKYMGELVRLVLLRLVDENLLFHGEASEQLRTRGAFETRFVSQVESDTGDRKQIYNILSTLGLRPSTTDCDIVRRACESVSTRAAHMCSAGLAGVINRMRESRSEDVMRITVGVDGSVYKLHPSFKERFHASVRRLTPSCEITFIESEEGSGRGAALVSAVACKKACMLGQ
SMILES,outcome,inhibition
O=C(Nc1cc(Cl)ccc1C(=O)O)c1cocn1,inactive,
CC(C)(C)c1ccc(C(=O)N2CCC(=O)c3ccc(Cl)cc32)cc1,inactive,
O=C(Nc1cc(Cl)ccc1C(=O)O)c1ccc2ccccc2c1,,11.5% (active)
COc1ccccc1C(=O)Nc1cc(Cl)ccc1C(=O)O,inactive,
Cn1sc2ccccc2c1=O,inactive,
COc1ccc(C(=O)Nc2cc(Cl)ccc2O)cc1,,22.2% (active)
CCOC(=O)c1ccncc1NC(=O)c1ccc(OC)cc1,inactive,
O=C(Nc1ccccc1)n1sc2ccccc2c1=O,,32.9% (active)
CCCCCCCC(=O)Nc1cc(Cl)ccc1C(=O)O,inactive,
Cc1ccc(-n2sc3cc(F)ccc3c2=O)c(C)c1,,55.6% (active)
COc1ccc(C(=O)NC(CC(=O)O)c2ccc(Cl)cc2)cc1 (stereo not drawn),inactive,
CN(C)c1ccc(C(=O)Nc2cc(Cl)ccc2C(=O)O)cc1,inactive,
Cc1ccc(C(=O)Nc2cc(Cl)ccc2C(=O)O)cc1,inactive,
O=C(Cn1sc2ccccc2c1=O)Nc1ccc(Cl)cc1,inactive,
Cc1ccc(NC(=O)Cn2sc3ccccc3c2=O)cc1,,2.1% (inactive)
N#Cc1ccc(Oc2ccc3c(c2)B(O)OC3)cc1,inactive,
CC(C)(C)c1ccc(C(=O)Nc2cc(Cl)ccc2-c2nn[nH]n2)cc1,,28.4% (active)
COc1ccc(C(=O)Nc2cc(Cl)ccc2-c2noc(=O)[nH]2)cc1,,30.1% (active)
COc1ccc2c(c1)CN(c1cc(Cl)ccc1C(=O)O)C2=O,inactive,

SMILES,outcome,inhibition
CC(C)(C)c1ccc(C(=O)Nc2cc(Cl)ccc2O)cc1,inactive,
COc1ccc(C(=O)O)c(NC(=O)c2ccc(Cl)cc2)c1,,15.8% (active)
N#Cc1ccccc1NC(=O)Cn1sc2ccccc2c1=O,,10.9% (active)
COc1ccc(NC(=O)c2ccccc2C(=O)O)cc1,,0.9% (inactive)
O=C(Cn1sc2ccccc2c1=O)Nc1ccc(F)cc1,,1.7% (inactive)
O=c1c(O)c(-c2ccc(O)c(O)c2)oc2cc(O)cc(O)c12,,68.9% (active)
O=c1c2ccc(F)cc2sn1Cc1ccccc1,,56.1% (active)
O=c1s[nH]c2ccccc12,,48.8% (active)
COc1ccc(C(=O)Nc2cc(Cl)ccc2C(=O)O)cn1,inactive,
COC(=O)c1ccc(Cl)cc1NC(=O)c1ccc(OC)cc1,,18.2% (active)
COc1ccc(C(=O)Nc2cc(Br)ccc2C(=O)O)cc1,inactive,
O=c1c2cccnc2sn1-c1ccccc1,,91.5% (active)
COc1ccc(C(=O)Nc2cc(Cl)ccc2C(=O)O)cc1,,7.8% (inactive)
O=C(Cn1sc2ccccc2c1=O)Nc1ccccc1F,inactive,
CC(C)(C)c1ccc(C(=O)Nc2c(C(=O)O)ccc(Cl)c2Cl)cc1,inactive,
O=C1c2cc(Br)ccc2S(=O)N1c1ccccc1 (stereo not drawn),inactive,
O=c1c2cc(F)ccc2sn1-c1ccc(Cl)cc1,,40% (active)
CCc1ccc(C(=O)Nc2cc(Br)ccc2C(=O)O)cc1,inactive,
O=C(Cn1sc2ccccc2c1=O)Nc1ccccc1I,,14.5% (active)
